Screening results: PubChem BioAssay, Sanford-Burnham Center for Chemical Genomics
MT1-MMP act inh = inhibitors of human MT1-MMP activation. AID 651647. HT1080 RFP-PRO-GFP cells, GFP/RFP ratio fluorescence, overnight; percent of plate control window, DMSO zero. P50281. hit rate 0.061% among 360,000. GFP/RFP ratio change, % at 20 µM;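 active means GFP/RFP ratio change of at least 30% with cell ATP level not reduced by more than half and red fluorescence within 50% of control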
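Compound: 20 µM single dose, 1% DMSO / System: HT1080 RFP-PRO-GFP cells / Controls: DMSO and RFP-L50D-GFP cell wells / Read-out basis: GFP/RFP fluorescence ratio / Schedule: overnight compound exposure at 37 °C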
ATG4B inhibitor = inhibitors of human ATG4B cysteine protease; hit rate 0.51% among 340,000; ATG4B cleavage of LC3-PLA2, NBD-HPC fluorescence, 1 h; AID 504462; inhibition, % at 8.33 µM; Q9Y4P1; in the data active means inhibition above about 40%
Target sequence (Q9Y4P1 whole entry, looked up): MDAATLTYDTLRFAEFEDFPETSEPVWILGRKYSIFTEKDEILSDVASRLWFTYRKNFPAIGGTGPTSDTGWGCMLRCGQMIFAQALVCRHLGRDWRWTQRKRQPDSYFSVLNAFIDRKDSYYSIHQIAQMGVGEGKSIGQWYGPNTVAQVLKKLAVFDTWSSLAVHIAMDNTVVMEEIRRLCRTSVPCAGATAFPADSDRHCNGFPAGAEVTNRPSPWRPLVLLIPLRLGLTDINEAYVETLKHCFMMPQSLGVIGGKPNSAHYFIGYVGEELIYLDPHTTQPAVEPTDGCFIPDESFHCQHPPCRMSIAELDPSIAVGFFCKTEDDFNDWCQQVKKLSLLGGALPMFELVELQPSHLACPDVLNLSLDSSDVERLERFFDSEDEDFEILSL
SKN-1 inh = inhibitors of C. elegans SKN-1; C. elegans VP596 Pgst-4::GFP/RFP ratio, acrylamide-induced, 24 h; inhibition, % at 21.8 µM; hit rate 0.49% among 360,000; AID 624304;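 active means interference check ratio from 0.5 to 1.5 plus GFP to RFP signal ratio inhibition reaching or exceeding a fixed threshold, cut at about 30% in these data, passing the limit was not always enough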
MPTP block = permeability transition pore inhibition; inhibition, % at 10 µM; hit rate 1.4% among 360,000; isolated mouse mitochondria, Ca2+ swelling absorbance, 30 min;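 active means inhibition of 50% or more, scaled per plate between neutral and stimulator controls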;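 further: 0% = DMSO wells given calcium and 100% = 1 mM EGTA wells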
Rh123 counter = membrane potential counter-screen of mitochondrial pore inhibitors | AID 624504 | inhibition, % at 10 µM | shares compounds with MPTP block | hit rate 78% among 5,000 | isolated mitochondria, Rhodamine 123 fluorescence; in the data active means inhibition above about 22%;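 further: 0% = DMSO vehicle and 100% = positive control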
Numbers without * were called inactive; · = no result given. This is a sample that favours compounds with a hit; in the whole collection about 2.3% have one here.

SMILES	MT1-MMP act inh	ATG4B inhibitor	SKN-1 inh	MPTP block	Rh123 counter
Cc1cccc(C(=O)Nc2scc(-c3ccc(Br)cc3)c2C(=O)O)c1	0.4	36.8	0.8	11.7	·
CCCCCCCCNc1ncnc2ccccc12	1.9	5.0	50.6*	102.9*	87.4*
COc1ccc(CNc2nc3ccccc3n2CCN2CCCCC2)cc1	4.1	6.0	-5.0	-1.4	·
Clc1ccc(CONc2ncnc3nonc23)c(Cl)c1	-6.2	5.0	-3.8	56.0*	95.8*
COc1cccc(-c2cnc(C(O)c3ccc(Cl)cc3)[nH]2)c1 (stereo not drawn)	2.1	·	10.4	0.8	·
O=S(=O)(c1ccc(NC(=S)Nc2ccc(OC(F)F)cc2)cc1)N1CCOCC1	·	-10.5	-13.5	98.3*	90.2*
Cc1ccc(S(=O)(=O)N2CCN(c3ncnc4sccc34)CC2)cc1C	-8.0	-12.2	5.8	89.6*	93.6*
COc1ccc(CCNc2ncnc3c2oc2ccccc23)cc1OC	-3.1	-8.4	12.4	97.1*	99.1*
O=C(Cc1ccc(Cl)cc1)Nc1ccc(-c2cc3ccccc3oc2=O)c(Cl)c1	-1.9	13.9	22.8	63.6*	71.4*
C=C(C)CSc1cc(C)c(C#N)c2nc3ccccc3n12	-6.6	4.1	16.0	53.9*	56.4*
Cc1cc2c(NCCc3ccccc3)ncnc2s1	12.4	1.6	-10.6	102.7*	94.8*
O=C(NC1CCCC1)c1nc(-c2c(F)cccc2F)oc1-c1ccccc1	-3.5	·	16.4	4.0	·
COCCCNCCCOc1ccc(C(C)(C)c2ccccc2)cc1	-2.6	4.4	13.7	0.8	·
Oc1ccccc1C=NNC(=S)Nc1ccc(F)cc1	2.7	4.1	0.8	62.6*	71.4*
Cn1nc(C(C)(C)C)cc1C(=O)NCc1ccc(N2CCCC2=O)cc1	8.2	2.3	-6.4	95.3*	92.5*
CCC1Oc2ccccc2N(CC(=O)NC2CCCC2)C1=O (stereo not drawn)	2.4	-0.9	-2.5	-1.0	·
CCCCNc1cc(C)nc(NCc2ccccc2)n1	-9.9	-3.7	6.8	103.6*	131.5*
CCOC(=O)NC(NC(=S)Nc1ccc(OC)cc1)C(Cl)(Cl)Cl (stereo not drawn)	7.7	0.4	0.1	7.6	·
CCn1c(SCC(=O)Nc2nccs2)nnc1-c1cc2cccc(OC)c2o1	7.8	5.3	4.9	3.8	·
COc1cccc(-c2cc(C(=O)N3N=C(C)CC3(O)C(F)F)c3ccccc3n2)c1 (stereo not drawn)	-1.9	4.6	-10.1	-1.8	·
CN1C(=O)C2(NCCc3c2[nH]c2ccccc32)c2ccccc21 (stereo not drawn)	-2.7	-1.5	11.5	-14.1	·
O=C(O)c1ccc(Nc2nc3ccccc3nc2NS(=O)(=O)c2ccc(F)cc2)cc1	14.9	-2.2	12.2	75.3*	70.2*
Cc1ccc(OC(F)F)c(NC(=O)Nc2cccc(C(F)(F)F)c2)c1	-19.5	27.3	1.9	96.0*	73.3*
N=c1c2c(-c3ccccc3)c(-c3ccccc3)n(Cc3ccccc3)c2ncn1CCCn1ccnc1	-8.8	8.1	1.0	55.5*	0.8
Cc1noc(NS(=O)(=O)c2ccc(NC(=O)Nc3ccc(Cl)c(Cl)c3)cc2)c1C	5.7	14.6	-14.4	84.0*	75.2*
SMILES	MT1-MMP act inh	ATG4B inhibitor	SKN-1 inh	MPTP block	Rh123 counter
O=[N+]([O-])c1ccc(S(=O)(=O)Nc2nc3ccccc3nc2Nc2ccccc2)cc1	-5.3	24.7	-11.0	105.5*	85.7*
O=C(c1ccc([N+](=O)[O-])cc1)N(c1ccccn1)c1ccccn1	-2.6	2.3	-6.6	-1.4	·
C=CCS/C(N)=N\N=C\c1cc(Br)cc([N+](=O)[O-])c1O	1.3	18.2	-6.0	52.9*	50.6*
COc1ccc(NC(=O)Nc2cnccn2)cc1	9.2	1.2	-4.1	0.9	·
CCn1cc(Cl)c(C(=O)Nc2ccccc2C(N)=O)n1	3.5	-20.8	8.1	0.5	·
CC(C)Cc1csc(NC(=O)c2ccc(Cl)cc2)c1C(=O)O	1.4	19.9	12.0	90.2*	88.0*
O=S(=O)(NCCN1CCOCC1)c1ccc(Oc2ccccc2Cl)cc1	5.3	-15.2	12.8	75.4*	34.8*
CN(C)c1ccc(N=Nc2nc3ccccc3n2C)cc1	19.7	-3.3	62.3*	66.2*	-32.4
